Results from different studies.
Lines come from different studies, so protocols differ.
Target: Cytochrome P450 2D6 (CYP2D6, Homo sapiens, UniProt P10635)
Observed: enzyme activity
Action: inhibitor

C=CC(=O)Nc1cc(Nc2nccc(Nc3cc(Cl)c(F)cc3C(C)(C)O)n2)c(OC)cc1N1CC[C@@H](N(C)C)C1 — IC50 (human; liver microsomes): 6.3 µM
Nc1nc(N)c2nc(C(=O)NCc3cccc(C(F)(F)F)c3)cnc2n1 — IC50 (luciferase): 0.251 µM
N#C[C@H](C[C@@H]1CCCNC1=O)NC(=O)[C@H](CC1CC1)NC(=O)c1cc2cccc(Cl)c2[nH]1 — IC50 (human; liver microsomes): 50.7 µM
CCOC(=O)C1CCN(C(=O)c2ccc(N(CC)Cc3cnc4nc(N)nc(N)c4n3)cc2)CC1 — IC50 (luciferase): 51.3 µM
C[C@@H](c1ccc2nccn2c1)n1nnc2ncc(-c3cnn(C)c3)nc21 — IC50 (human; liver microsomes; pH 7.4): 24 µM
CC1=CC(=O)C(C(C)C)=CC1=O — IC50 (fluorescence; pH 7.4): 282 µM
CCc1cc(/C(C)=N/OCc2ccc(C3CCCCC3)c(C(F)(F)F)c2)ccc1CN1CC(C(=O)O)C1 — IC50 (human; liver microsomes; 20 min): > 1.1 µM
COc1ccn2c(Nc3ccccc3F)c(-c3ccncn3)nc2c1 — IC50: 2.3 µM
COc1ccc2c(Cc3ccccc3F)c3n(c(=O)c2c1OC)CCc1cc2c(cc1-3)OCO2 — IC50: > 10 µM
Nc1nc(N)c2nc(C(=O)NCc3ccccc3)cnc2n1 — IC50 (luciferase): 0.204 µM
Fc1ccc(Nc2c(-c3ccccn3)nc3ccc(C4CC4)cn23)cc1 — IC50: 1.5 µM
Cc1coc([C@H]2C[C@H]3[C@@H](CF)SC(N)=N[C@@]3(c3ccc(F)cc3F)CO2)n1 — IC50 (human; liver microsomes; pH 7.4): > 30 µM
